Assay results published in ChEMBL document CHEMBL1828622, “Structure-based design and synthesis of 1,3-oxazinan-2-one inhibitors of 11β-hydroxysteroid dehydrogenase type 1” (J Med Chem, 2011).
Blank lines part the entries; values can stand above or below the compound they belong to.

Experiments:
[1] = Oral bioavailability in rat at 10 mg/kg; assay type: ADME, organism-based; conditions: in vivo
How it was run: (§1)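 Rat pharmacokinetics after single iv dose of 2 mg/kg and oral dose of 10 mg/kg; oral vehicle differs by compound: 10% ethanol/10% Tween 80 (polysorbate 80)/80% PEG 400 solution, the same with 1% DMSO, or 0.5% methyl cellulose in deionized water suspension. Readouts: oral AUC(inf), oral t1/2, iv clearance, oral bioavailability F.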

[2] = AUC (infinity) in rat at 10 mg/kg, po; assay type: ADME, organism-based; set-up: time infinity, dose 10 mg/kg, route oral; conditions: plasma; how it was run: as §1
[3] = Biodistribution in mouse liver at 30 mg/kg, po administered as single dose measured after 4 hrs by LC-MS/MS method; assay type: ADME, organism-based; set-up: dose 30 mg/kg, route oral; conditions: read-out: Drug uptake
How it was run: (§2)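 Mice (n = 3) given single oral 30 mg/kg dissolved in 10% ethanol/10% Tween 80/80% PEG 400; tissues collected at sacrifice at 1, 4 and 8 h, snap frozen, later thawed and homogenized in 0.05 M BES pH 7; compound extracted into acetonitrile and quantified by LC-MS/MS against standard curves prepared separately in each tissue matrix.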

[4] = Biodistribution in mouse adipose tissue at 30 mg/kg, po administered as single dose measured after 1 hr by LC-MS/MS method; assay type: ADME, organism-based; set-up: dose 30 mg/kg, route oral; conditions: read-out: Drug uptake; how it was run: as §2
[5] = Oral bioavailability in cynomolgus monkey at 2 mg/kg; assay type: ADME, organism-based, Macaca fascicularis; conditions: in vivo
[6] = Biodistribution in mouse adipose tissue at 30 mg/kg, po administered as single dose measured after 8 hrs by LC-MS/MS method; assay type: ADME, organism-based; set-up: dose 30 mg/kg, route oral; conditions: read-out: Drug uptake; how it was run: as §2
[7] = AUC (infinity) in dog at 2 mg/kg, po; assay type: ADME, organism-based, Canis lupus familiaris; set-up: time infinity, dose 2 mg/kg, route oral; conditions: plasma
[8] = Biodistribution in mouse liver at 30 mg/kg, po administered as single dose measured after 8 hrs by LC-MS/MS method; assay type: ADME, organism-based; set-up: dose 30 mg/kg, route oral; conditions: read-out: Drug uptake; how it was run: as §2
[9] = Biodistribution in mouse adipose tissue at 30 mg/kg, po administered as single dose measured after 4 hrs by LC-MS/MS method; assay type: ADME, organism-based; set-up: dose 30 mg/kg, route oral; conditions: read-out: Drug uptake; how it was run: as §2
[10] = AUC (infinity) in cynomolgus monkey at 2 mg/kg, po; assay type: ADME, organism-based, Macaca fascicularis; set-up: time infinity, dose 2 mg/kg, route oral; conditions: plasma
[11] = Biodistribution in mouse plasma at 30 mg/kg, po administered as single dose measured after 8 hrs by LC-MS/MS method; assay type: ADME, organism-based; set-up: dose 30 mg/kg, route oral; conditions: read-out: Drug uptake; how it was run: as §2
[12] = Biodistribution in mouse plasma at 30 mg/kg, po administered as single dose measured after 1 hr by LC-MS/MS method; assay type: ADME, organism-based; set-up: dose 30 mg/kg, route oral; conditions: read-out: Drug uptake; how it was run: as §2
[13] = Oral bioavailability in dog at 2 mg/kg; assay type: ADME, organism-based, Canis lupus familiaris; conditions: in vivo
[14] = Biodistribution in mouse liver at 30 mg/kg, po administered as single dose measured after 1 hr by LC-MS/MS method; assay type: ADME, organism-based; set-up: dose 30 mg/kg, route oral; conditions: read-out: Drug uptake; how it was run: as §2
[15] = Biodistribution in mouse plasma at 30 mg/kg, po administered as single dose measured after 4 hrs by LC-MS/MS method; assay type: ADME, organism-based; set-up: dose 30 mg/kg, route oral; conditions: read-out: Drug uptake; how it was run: as §2

- bioavailability [1]: 23%
- AUC(0-inf) [2]: 450 ng·h/mL
SMILES: C[C@@H](c1ccc(-c2ccc(F)cc2)cc1)N1CC[C@](CCCO)(c2ccccc2)OC1=O

- bioavailability [1]: 94%
- concentration at 4 h [3]: 9810 ng/mL
- concentration at 1 h [4]: 5520 ng/mL
- bioavailability [5]: 26%
- AUC(0-inf) [2]: 3870 ng·h/mL
- concentration at 8 h [6]: 632 ng/mL
- AUC(0-inf) [7]: 584 ng·h/mL
- concentration at 8 h [8]: 1900 ng/mL
- concentration at 4 h [9]: 3160 ng/mL
- AUC(0-inf) [10]: 1500 ng·h/mL
- concentration at 8 h [11]: 573 ng/mL
- concentration at 1 h [12]: 5930 ng/mL
- bioavailability [13]: 16%
- concentration at 1 h [14]: 15300 ng/mL
- concentration at 4 h [15]: 3260 ng/mL
SMILES: C[C@@H](c1ccc(-c2ccc(F)cc2F)cc1)N1CC[C@](CCO)(c2ccc(F)cc2)OC1=O

- bioavailability [1]: 44%
- AUC(0-inf) [2]: 1040 ng·h/mL
SMILES: O=C1OC(CCO)(c2ccccc2)CCN1c1cccc(-c2ccc(F)cc2F)c1 (stereo not given)

- bioavailability [1]: 4%
- AUC(0-inf) [2]: 99 ng·h/mL
SMILES: Cc1cccc(N2CCC(C)(c3ccccc3)OC2=O)c1 (single isomer, unassigned; isomer 1)

- bioavailability [1]: 19%
- AUC(0-inf) [2]: 915 ng·h/mL
SMILES: C[C@@H](c1ccc(-c2ccc(F)cc2F)cc1)N1CC[C@](CCCO)(c2ccccc2)OC1=O

- bioavailability [1]: 83%
- AUC(0-inf) [2]: 3170 ng·h/mL
SMILES: C[C@@H](c1ccc(-c2ccc(F)cc2)cc1)N1CC[C@](CCO)(c2ccc(F)cc2)OC1=O
